Sampled rows, rich in hits. Any-hit rate of the full collection: about 2.6%.
MITF act: increases MITF-driven TRPM1 promoter luciferase signal. SK-MEL-5 TRPM1-promoter luciferase, 24 h; % of positive control, neutral wells = 0. activation, % at 12.5 µM. 300,000 tested, 0.75% active. AID 588334;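 active means mean activation of at least 80% with every replicate also reaching 80%; inconclusive means mean reaches 80% but some replicate falls short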
Vif imaging: inhibitors of HIV Vif; HEK293T cells, Vif self-association by quenched fluorescence, imaging, 24 h; inhibition, % at 7.49 µM; 340,000 tested, 0.35% active; AID 602346; in the data active means inhibition above about 50%, passing the limit was not always enough; inconclusive means no clear call, values can overlap the other calls; inactive means below about 31%
Wnt bcat act: activators of Wnt/beta-catenin signaling; Wnt/beta-catenin reporter cell assay, activator, plate reader; activation, % at 9.35 µM; 300,000 tested, 1.2% active; AID 743398; in the data active means activation above about 30%, passing the limit was not always enough; inconclusive means no clear call, values can overlap the other calls
esBAF inh: inhibitors of esBAF chromatin remodeling in mouse ES cells. Bmi1-luciferase knock-in reporter, 24 h; 100% = twice the neutral-well signal. AID 602393. reporter increase, % at 12.5 µM. 350,000 tested, 2% active; in the data active means activation above about 40%; inconclusive means no clear call, values can overlap the other calls;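 further: a rise in the Bmi1 reporter signal indicates esBAF inhibition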
XiGFP reactiv: activators of X-chromosome reactivation in mouse fibroblasts; 360,000 tested, 0.055% active; activation, % at 7.58 µM; AID 743238; XiGFP mouse fibroblasts, % GFP-positive cells imaging, 3 d; cells co-treated with 5-aza-dC sensitizer; scaled so ellipticine positive control = 100%;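 active means mean normalized replicate activation at least 10% and every replicate at or above 10%; inconclusive means only one of the two criteria met; inactive means mean below 10% and not all replicates reach 10%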
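System: 68-5-11 XiGFP fibroblast line | Buffer or medium: DMEM containing 5-aza-dC | Compound: Single point | Times: Compounds 3 days, fix/stain 15 min at room temperature | Benchmarks: Positive control ellipticine, 6 µM final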
A number is an active result; 0 = inactive; ? = inconclusive; - = no result given.

SMILES	MITF act	Vif imaging	Wnt bcat act	esBAF inh	XiGFP reactiv
COc1ccc(C(=O)NCCn2ccc3ccccc32)c(OC)c1	0	0	0	55	-
CCN1CCN(C(=O)c2cc3ccc(OC)cc3[nH]2)CC1	95.2	0	0	0	0
C[C@@H]1CN([C@@H](C)CO)C(=O)Cc2cc(NC(=O)Cn3cnnn3)ccc2O[C@@H]1CN(C)C(=O)NC1CCCCC1	-	-	-	0	0
CCOc1ccc(CCNC(=O)c2ccc3ccccc3n2)cc1OCC	0	0	0	56.7	0
Clc1cccc(/C=N/Nc2ncnc3ccccc23)c1	-	0	-	53	-
Cc1cc(C[n+]2cc(Br)ccc2N)c2ncccc2c1	0	0	41	-	0
COc1cccc2nc3cc(C)c(C)cc3nc12	0	0	34	0	0
OC[C@@H]1[C@@H](c2ccc(C#Cc3ccccc3)cc2)[C@@H]2CN(Cc3ccccn3)CCCCN12	-	-	-	-	0
C[C@@H]1CN([C@H](C)CO)C(=O)Cc2cc(NC(=O)Nc3ccc(F)cc3)ccc2O[C@@H]1CN(C)Cc1ccc(C(=O)Nc2ccccc2N)cc1	-	-	-	-	0
O=C(C[C@H]1C=C[C@@H](NC(=O)CN2CCOCC2)[C@H](CO)O1)NCCc1ccccc1	-	-	-	0	0
COc1ccc(NC(=O)Nc2cccc3c2O[C@H](CN(C)Cc2ccc(-c4ccccc4)cc2)[C@@H](C)CN([C@@H](C)CO)C3=O)cc1	-	-	-	-	0
Cc1cc(C)n2c(Nc3ccc4c(c3)OCCO4)c(-c3ccc(C)o3)nc2n1	0	0	0	83	0
CN(Cc1ccccc1)S(=O)(=O)c1ccc(Cl)c(C(=O)NCCCN2CCCC2=O)c1	0	0	0	0	0
COc1ccc(C2(CNC(C)=O)CCCC2)cc1OC	0	0	-	0	-
C[C@H]1CN([C@@H](C)CO)C(=O)c2cc(NC(=O)NC3CCCCC3)ccc2O[C@H]1CN(C)S(=O)(=O)c1ccccc1	-	-	-	0	0
COc1cc(/C=N/O)ccc1Oc1ccc([N+](=O)[O-])cc1[N+](=O)[O-]	0	0	35.7	0	0
C[C@@H]1CN([C@@H](C)CO)C(=O)c2cccc(NS(C)(=O)=O)c2O[C@H]1CN(C)Cc1ccc(C(F)(F)F)cc1	-	-	-	0	0
COc1ccc(-c2coc3cc(O[C@@H]4O[C@H](CO)[C@@H](O)[C@H](O)[C@H]4O)c(OC)cc3c2=O)cc1	0	0	0	46.6	0
CCCS(=O)(=O)Nc1cccc(-c2ccc3nnc(C)n3n2)c1	0	0	0	-	0
COc1cc2ccccc2cc1C(=O)Nc1nccs1	-	0	?	76	0
O=C(N/N=C/c1ccc(OC(=O)c2cccs2)cc1)c1ccccn1	99	0	0	-	0
CCc1noc(C)c1C(=O)NNC(=O)COc1ccccc1C	0	0	34	0	0
C=C1CCCC2OC(CC3=CC4/C(C)=C/CC(C)CC(/C=C(\C)C(O)C5CC(O)C(O)C(CCC(O)/C=C/C(C)=C/CCC6=NCCC(C3)C64C)O5)OC(=O)CC3OC(C(O)C1)C(O)C3O)CC(O)C2O (centres undefined)	-	118.2	0	0	-
CCCCCn1cnc2sc(CC)cc2c1=O	0	0	0	-	0
Cc1cc(-c2nnc(CCC(=O)NCc3cccc(C(F)(F)F)c3)o2)no1	0	0	0	0	0
SMILES	MITF act	Vif imaging	Wnt bcat act	esBAF inh	XiGFP reactiv
COc1ccc(C(=O)Nc2cc(C)on2)cc1	0	0	46.9	0	-
CCCN(C)C[C@@H]1Oc2ncc(C#CC3(O)CCCC3)cc2C(=O)N([C@@H](C)CO)C[C@@H]1C	-	-	-	0	0
COc1ccc2c3c([nH]c2c1)[C@H](CO)N(S(C)(=O)=O)CC31CCN(Cc2cccc(F)c2)CC1	-	-	-	-	0
CCN(CC)C(=O)c1cc2sc3ccccc3c2s1	97.8	-	-	80.4	-
Cc1ccc(NC(=O)c2oc3ccccc3c2NC(=O)C2CCCO2)cc1C (centres undefined)	104.2	0	47.3	-	0
Cc1ccc(S(=O)(=O)Nc2ccc3c(c2)C(=O)N([C@@H](C)CO)C[C@H](C)[C@@H](CN(C)S(=O)(=O)c2cccs2)O3)cc1	-	-	-	0	0
O=C(Nc1ccc(O)c2c(=O)cc(-c3ccccc3Cl)oc12)c1ccc(Cl)c(Cl)c1	0	0	0	51	0
COC(=O)c1sccc1NC(=O)Nc1cccc(C)c1	0	0	0	95	0
C[C@@H]1CN([C@@H](C)CO)C(=O)c2cc(NS(C)(=O)=O)ccc2O[C@H]1CN(C)Cc1ccc(C(=O)Nc2ccccc2N)cc1	-	-	-	0	0
COc1ccc(NC(=O)N(C)C[C@@H]2Oc3ccc(NC(=O)Cc4ccccc4)cc3C(=O)N([C@@H](C)CO)C[C@@H]2C)cc1	-	-	-	0	0
CO[C@@H]1CN(C)C(=O)c2cc(NS(=O)(=O)c3cn(C)cn3)ccc2OC[C@H](C)N(C)C[C@@H]1C	-	-	-	0	0
O=C([C@H]1[C@H](CO)[C@H]2Cn3c(cccc3=O)[C@H]2N1Cc1ccccc1Cl)N1CCCCC1	-	-	-	0	0
